Reference: ChEMBL document CHEMBL1154667, “Synthesis of 3beta, 7alpha, 11alpha-trihydroxy-pregn-21-benzylidene-5-en-20-one derivatives and their cytotoxic activities” (2009)

Test: Cytotoxicity against human EC109 cells at 50 ug/ml after 48 hrs by MTT assay
Type: functional
Conditions: ECa-109, 48 h
Summary of the method: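 EC109 cells grown in RPMI-1640 with 10% fetal calf serum, penicillin and streptomycin at 37 °C in 5% CO2. Seeded at 7000 cells/well; compound diluted in medium added next day for 48 h. MTT (0.5 mg/mL in PBS) then added for a further 4 h, formazan dissolved in DMSO, absorbance read at 570 nm.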

In order of falling inhibition at 50 µg/mL:
1. C=C1C(=O)[C@]23[C@H](O)[C@H]1CC[C@H]2[C@@]12CO[C@]3(O)[C@@H](O)[C@@H]1C(C)(C)CC[C@@H]2O [ORIDONIN]  94.7%
2. C[C@]12C[C@@H](O)[C@H]3[C@@H]([C@H](O)C=C4C[C@@H](O)CC[C@@]43C)[C@@H]1CC[C@@H]2C(=O)/C=C/c1ccc(Cl)cc1  80.2%
3. C[C@]12C[C@@H](O)[C@H]3[C@@H]([C@H](O)C=C4C[C@@H](O)CC[C@@]43C)[C@@H]1CC[C@@H]2C(=O)/C=C/c1ccc(F)cc1  76.8%
4. C[C@]12C[C@@H](O)[C@H]3[C@@H]([C@H](O)C=C4C[C@@H](O)CC[C@@]43C)[C@@H]1CC[C@@H]2C(=O)/C=C/c1cccc(Cl)c1  76.4%
5. C[C@]12C[C@@H](O)[C@H]3[C@@H]([C@H](O)C=C4C[C@@H](O)CC[C@@]43C)[C@@H]1CC[C@@H]2C(=O)/C=C/c1cccc([N+](=O)[O-])c1  72.4%
6. C[C@]12C[C@@H](O)[C@H]3[C@@H]([C@H](O)C=C4C[C@@H](O)CC[C@@]43C)[C@@H]1CC[C@@H]2C(=O)/C=C/c1ccccc1  59.8%
7. COc1ccc(/C=C/C(=O)[C@H]2CC[C@H]3[C@H]4[C@H]([C@H](O)C[C@]23C)[C@@]2(C)CC[C@H](O)CC2=C[C@H]4O)cc1  55.3%
8. C[C@]12C[C@@H](O)[C@H]3[C@@H]([C@H](O)C=C4C[C@@H](O)CC[C@@]43C)[C@@H]1CC[C@@H]2C(=O)/C=C/c1ccc(N)cc1  50.2%
9. COc1ccccc1/C=C/C(=O)[C@H]1CC[C@H]2[C@H]3[C@H]([C@H](O)C[C@]12C)[C@@]1(C)CC[C@H](O)CC1=C[C@H]3O  47.4%
10. C[C@]12C[C@@H](O)[C@H]3[C@@H]([C@H](O)C=C4C[C@@H](O)CC[C@@]43C)[C@@H]1CC[C@@H]2C(=O)/C=C/c1ccc(O)cc1  45.7%
11. CN(C)c1ccc(/C=C/C(=O)[C@H]2CC[C@H]3[C@H]4[C@H]([C@H](O)C[C@]23C)[C@@]2(C)CC[C@H](O)CC2=C[C@H]4O)cc1  39%
12. COc1cc(OC)c(/C=C/C(=O)[C@H]2CC[C@H]3[C@H]4[C@H]([C@H](O)C[C@]23C)[C@@]2(C)CC[C@H](O)CC2=C[C@H]4O)c(OC)c1  35.3%
13. CC(=O)[C@H]1CC[C@H]2[C@H]3[C@H]([C@H](O)C[C@]12C)[C@@]1(C)CC[C@H](O)CC1=C[C@H]3O  21.7%
14. CC(=O)[C@H]1CC[C@H]2[C@@H]3CC=C4C[C@@H](O)CC[C@]4(C)[C@H]3CC[C@]12C [PREGNENOLONE]  13.6%
